Reference: ChEMBL document CHEMBL4000219, “Synthesis and biological evaluation of naphthoquinone-coumarin conjugates as topoisomerase II inhibitors” (Bioorg Med Chem Lett, 2017)
The source made the active and inactive calls. No cut-off for these calls is given here.

What was measured:
Escherichia coli [1] = assay: Inhibition of Escherichia coli DNA topisomerase-1 assessed as reduction in enzyme-mediated relaxation of supercoiled pBlueScript 2 KS+ DNA substrate at 100 uM after 1 hr by agarose gel electrophoresis method
Procedure, shortened: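 2.5U E. coli TopoI acting on supercoiled monomer substrate, in 1% (v/v) DMSO. Chloroquine and etoposide as controls. Agarose gel run without ethidium bromide separates supercoiled substrate from relaxed products.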

[2] = molecular target: T1, DNA topoisomerase 2-alpha (Homo sapiens, UniProt P11388); assay: (§1) Inhibition of human topoisomerase-2 alpha ATPase activity expressed in baculovirus infected insect cells assessed as disappearance of NADH at 100 uM using pBR322 DNA as substrate preincubated for 10 mins followed by ATP addition measured up to 35 mins by spectrophotometric based pyruvate kinase/lactate dehydrogenase coupled enzyme assay relative to control
Procedure, shortened: (§2)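 hTopoII ATPase measured in an ATPase/pyruvate kinase/lactate dehydrogenase linked assay as decline of NADH absorbance at 340 nm. Activity expressed as percent of 1% DMSO control.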

[3] = molecular target: T1, DNA topoisomerase 2-alpha; assay: as §1, with “10” for “100”; procedure, shortened: as §2
Escherichia coli [4] = assay: Inhibition of Escherichia coli DNA topisomerase-1 assessed as reduction in enzyme-mediated unwinding activity at 100 uM using ladder of partially relaxed pBlueScript 2 KS+ DNA as substrate after 1 hr by agarose gel electrophoresis method
Procedure, shortened: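 E. coli TopoI unwinding assay for intercalation: a ladder of partially relaxed forms as substrate, in 1% (v/v) DMSO. Chloroquine as control. Agarose gel run without ethidium bromide separates the ladder from relaxed products.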

Escherichia coli [5] = assay: Inhibition of Escherichia coli DNA gyrase assessed as reduction in enzyme-mediated supercoiling activity at 100 uM using ladder of partially relaxed pBlueScript 2 KS+ DNA as substrate after 1 hr by agarose gel electrophoresis method
Procedure, shortened: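 2.5U E. coli DNA gyrase acting on a ladder of partially relaxed forms as substrate, in 1% (v/v) DMSO. Agarose gel run without ethidium bromide separates the relaxed ladder from monomeric supercoiled product.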

[6] = molecular target: T1, DNA topoisomerase 2-alpha; assay: Inhibition of human topoisomerase-2 alpha expressed in baculovirus infected insect cells assessed as reduction in enzyme-meditaed supercoiled pRYG DNA substrate relaxation in presence of buffer containing DTT after 30 mins by agarose gel electrophoresis method
Procedure, shortened: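 hTopoII relaxation of supercoiled pRYG plasmid in commercial DTT-containing reaction buffer, with compounds at 10, 30 and 100. Gel bands quantified as percent inhibition. Three independent assays, mean + SEM.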

[7] = molecular target: T1, DNA topoisomerase 2-alpha; assay: Inhibition of human topoisomerase-2 alpha expressed in baculovirus infected insect cells assessed as reduction in enzyme-meditaed supercoiled pRYG DNA substrate relaxation at 100 uM in presence of buffer containing DTT after 30 mins by agarose gel electrophoresis method
Procedure, shortened: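 2U hTopoII on covalently closed negatively supercoiled pRYG plasmid, in 1% (v/v) DMSO. Commercial reaction buffer containing DTT. Etoposide, ICRF-187 and merbarone as controls. Agarose gel run without ethidium bromide separates supercoiled forms from relaxed topoisomers.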

[8] = molecular target: T1, DNA topoisomerase 2-alpha; assay: Poison activity at human topoisomerase-2 alpha expressed in baculovirus infected insect cells assessed as stabilization of cleavage complex at 100 uM using pRYG DNA as substrate after 10 mins by ethidium bromide staining based agarose gel electrophoresis method
Procedure, shortened: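 Cleavage assay: 10U hTopoII on negatively supercoiled pRYG plasmid, in 1% (v/v) DMSO. Etoposide as positive control. Agarose gel run in the presence of ethidium bromide separates supercoiled substrate from linearized plasmid intermediate.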

[9] = molecular target: T1, DNA topoisomerase 2-alpha; assay: Inhibition of human topoisomerase-2 alpha expressed in baculovirus infected insect cells assessed as reduction in enzyme-meditaed supercoiled pRYG DNA substrate relaxation at 100 uM in presence of buffer containing 2-mercaptoethanol after 30 mins by agarose gel electrophoresis method
Procedure, shortened: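 2U hTopoII on covalently closed negatively supercoiled pRYG plasmid, in 1% (v/v) DMSO. Home-made reaction buffer with 2-mercaptoethanol as reducing agent. Etoposide, ICRF-187 and merbarone as controls. Agarose gel run without ethidium bromide separates supercoiled substrate from relaxed topoisomers.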

[10] = molecular target: T1, DNA topoisomerase 2-alpha; assay: as §1, with “30” for “100”; procedure, shortened: as §2

T1 sequence (P11388 whole entry): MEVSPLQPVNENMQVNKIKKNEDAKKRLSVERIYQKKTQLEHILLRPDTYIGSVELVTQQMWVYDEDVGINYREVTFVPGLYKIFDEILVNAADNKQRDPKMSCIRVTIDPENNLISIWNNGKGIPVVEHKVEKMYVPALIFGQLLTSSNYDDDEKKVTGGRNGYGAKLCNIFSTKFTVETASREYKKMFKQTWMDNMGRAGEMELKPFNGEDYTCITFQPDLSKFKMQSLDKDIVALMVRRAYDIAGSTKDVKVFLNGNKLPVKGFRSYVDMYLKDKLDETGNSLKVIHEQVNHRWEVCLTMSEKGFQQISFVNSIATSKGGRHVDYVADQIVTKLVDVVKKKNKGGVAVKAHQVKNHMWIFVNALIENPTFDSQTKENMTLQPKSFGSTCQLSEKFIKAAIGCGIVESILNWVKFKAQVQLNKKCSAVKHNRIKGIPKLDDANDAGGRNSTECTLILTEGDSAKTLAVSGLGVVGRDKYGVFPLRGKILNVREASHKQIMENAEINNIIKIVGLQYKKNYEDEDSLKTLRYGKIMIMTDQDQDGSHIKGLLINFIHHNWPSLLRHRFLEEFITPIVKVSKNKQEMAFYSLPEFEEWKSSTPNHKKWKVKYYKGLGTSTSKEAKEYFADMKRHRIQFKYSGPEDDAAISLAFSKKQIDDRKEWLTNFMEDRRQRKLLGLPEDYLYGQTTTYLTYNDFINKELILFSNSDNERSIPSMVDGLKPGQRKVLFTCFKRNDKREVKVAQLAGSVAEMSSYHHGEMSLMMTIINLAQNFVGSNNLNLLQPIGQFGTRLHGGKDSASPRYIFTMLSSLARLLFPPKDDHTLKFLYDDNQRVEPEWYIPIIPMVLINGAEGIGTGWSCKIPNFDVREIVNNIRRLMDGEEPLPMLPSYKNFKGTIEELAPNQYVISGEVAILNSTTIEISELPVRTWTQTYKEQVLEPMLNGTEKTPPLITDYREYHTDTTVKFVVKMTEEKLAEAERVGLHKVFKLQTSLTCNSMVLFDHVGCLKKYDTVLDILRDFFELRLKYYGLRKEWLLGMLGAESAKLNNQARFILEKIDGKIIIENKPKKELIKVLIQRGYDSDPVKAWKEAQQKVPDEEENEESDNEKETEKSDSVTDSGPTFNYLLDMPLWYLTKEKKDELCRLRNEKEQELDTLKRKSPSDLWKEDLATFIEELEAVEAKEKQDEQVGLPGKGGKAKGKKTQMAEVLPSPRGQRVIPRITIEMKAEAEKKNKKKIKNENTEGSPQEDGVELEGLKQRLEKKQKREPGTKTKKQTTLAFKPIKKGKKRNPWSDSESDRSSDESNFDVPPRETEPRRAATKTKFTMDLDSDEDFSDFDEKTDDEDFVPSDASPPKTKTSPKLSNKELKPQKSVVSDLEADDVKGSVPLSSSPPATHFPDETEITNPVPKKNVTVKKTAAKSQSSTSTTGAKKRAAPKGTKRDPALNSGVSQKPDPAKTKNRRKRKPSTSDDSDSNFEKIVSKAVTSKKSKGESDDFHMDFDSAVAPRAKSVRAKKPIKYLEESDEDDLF

SMILES	inhibition (Escherichia coli [1])	inhibition [2] [%]	inhibition [3] [%]	inhibition (Escherichia coli [4])	inhibition (Escherichia coli [5])	IC50 [6] [µM]	inhibition [7]	Activity [8]	inhibition [9]	inhibition [10] [%]
CCN(CC)CCCC(C)Nc1ccnc2cc(Cl)ccc12 (centres undefined)	Active	–	–	–	–	–	–	–	–	–
O=C1C(O)=C(C(c2ccc(Br)cc2)c2c(O)c3ccccc3oc2=O)C(=O)c2ccccc21 (centres undefined)	inactive	96	40	inactive	inactive	10 to 30	Active	inactive	Active	57
O=C1C(O)=C(C(c2ccccc2)c2c(O)c3ccccc3oc2=O)C(=O)c2ccccc21 (centres undefined)	inactive	94	69	inactive	inactive	10 to 30	Active	inactive	Active	87
O=C(O)c1cn(C2CC2)c2cc(N3CCNCC3)c(F)cc2c1=O	–	–	–	–	Active	–	–	–	–	–
O=C1C(O)=C(C(c2ccc(Cl)cc2)c2c(O)c3ccccc3oc2=O)C(=O)c2ccccc21 (centres undefined)	inactive	94	61	inactive	inactive	10 to 30	Active	inactive	Active	78
O=C1C(O)=C(C(c2ccc([N+](=O)[O-])cc2)c2c(O)c3ccccc3oc2=O)C(=O)c2ccccc21 (centres undefined)	inactive	61	34	inactive	inactive	10 to 30	Active	inactive	Active	39
O=C1C(O)=C(C(c2ccc(F)cc2)c2c(O)c3ccccc3oc2=O)C(=O)c2ccccc21 (centres undefined)	inactive	94	67	inactive	inactive	10 to 30	Active	inactive	Active	90
C[C@@H](CN1CC(=O)NC(=O)C1)N1CC(=O)NC(=O)C1	–	–	–	–	–	–	Active	–	inactive	–
O=C1C(O)=C(C(c2ccccc2F)c2c(O)c3ccccc3oc2=O)C(=O)c2ccccc21 (centres undefined)	inactive	82	24	inactive	inactive	10 to 30	Active	inactive	Active	30
COc1cc([C@@H]2c3cc4c(cc3[C@@H](O[C@@H]3O[C@@H]5CO[C@@H](C)O[C@H]5[C@H](O)[C@H]3O)[C@H]3COC(=O)[C@H]23)OCO4)cc(OC)c1O	–	–	–	–	–	–	Active	Active	inactive	–
O=C1C(O)=C(C(c2ccc3c(c2)OCO3)c2c(O)c3ccccc3oc2=O)C(=O)c2ccccc21 (centres undefined)	inactive	94	43	inactive	inactive	10 to 30	Active	inactive	Active	67
O=C1NC(=S)NC(=O)C1C(=O)Nc1ccccc1	–	–	–	–	–	–	Active	–	inactive	–
